# ChEMBL document CHEMBL5500359, “Identification of a new bisindolinone arresting IGROV1 cells proliferation” (Eur J Med Chem, 2024)
# The source made the active and inactive calls. The calls are words filed in the database; no cut-off is given here.
# What was measured:
# IGROV-1 [1] = assay: Downregulation of RAD51 level in human IGROV-1 cells at 5 uM pretreated for 24 hrs followed by UV exposure for 6 hrs by Western blot analysis; assay type: functional, cell-based; conditions: time 30.0 hrs
# Outline: (§1)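 IGROV1 pretreated 24 h with 5 μM, then UV-irradiated with a 7.5 W lamp for 3 min; UV alone as positive control. Cyclin D1 and RAD51 by RIPA-lysate Western blot normalized to α-tubulin; γH2AX by acid-extracted histone blot normalized to H1; percent of vehicle, mean ± SD, three experiments.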
# [2] = Selectivity index, ratio of IC50 for human HDFa cells to IC50 for human IGROV-1 cells; assay type: functional
# Outline: (§2)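 IGROV1 and HDFa in RPMI 1640 + 10% FCS, 2 mM glutamine, 37 °C, 5% CO2; seeded 1.5×10^4/well, after 24 h exposed 24 h to 0.010–500 μM (DMSO ≤0.1%). MTT 0.2 mg/mL in PBS 2 h at 37 °C, absorbance 570 nm; IC50 from dose-response, three independent experiments each in triplicate; SI = HDFa IC50/IGROV1 IC50.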
# IGROV-1 [3] = assay: Cytotoxicity against human IGROV-1 cells assessed as reduction in cell viability incubated for 24 hrs by MTT assay; assay type: functional, cell-based; conditions: IGROV-1, 24 h; outline: as §2
# Breast cancer cell line [4] = assay: Cell growth inhibition of human Breast cancer cells incubated for 48 hrs by SRB assay; assay type: functional; conditions: read-out: LC50 (the source's name)
# Outline: (§3)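 NCI DTP five-concentration screen. Cells were seeded at 5 × 10³–4 × 10⁴ cells/well, depending on the line. Compounds were diluted in fresh medium and added at scalar concentrations over 0–1000 µM or 0–100 µM. After 48 h the cells were fixed in situ, stained with sulforhodamine B, and optical density was read. GI50, TGI and LC50 were derived by NCI procedures, and the panel mean is the mean graph midpoint.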
# Breast cancer cell line [5] = assay: Cytotoxicity against human Breast cancer cells incubated for 48 hrs by SRB assay; assay type: functional
# Outline: (§4)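 NCI-60 five-concentration screen: lines seeded 5×10^3–4×10^4 cells/well depending on line; compound diluted in fresh medium at scalar concentrations 0–100 or 0–1000 μM; 48 h exposure, in situ fixation, sulforhodamine B protein staining, optical density read; GI50, TGI and LC50 per NCI procedures; panel mean = mean graph midpoint.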
# Ovarian cancer cell line = assay: Cytotoxicity against human Ovarian cancer cells incubated for 48 hrs by SRB assay; assay type: functional; outline: as §4
# IGROV-1 [6] = assay: Effect on p21 level in human IGROV-1 cells at 5 uM incubated for 6 hrs by Western blot analysis; assay type: functional, cell-based
# IGROV-1 [7] = assay: Induction of cell cycle arrest in human IGROV-1 cells assessed as increase in cell accumulation at G0/G1 phase at 5 uM incubated for 24 hrs by PI staining based flow cytometry relative to control; assay type: functional
# Outline: (§5)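 IGROV1 plated 2×10^4 cells/cm², after 24 h given 5 μM for 24 h; cells detached, PBS-washed, stained 30 min at room temperature in dark with 50 μg/mL propidium iodide, 10 μg/mL RNase, 0.01% Igepal, 0.1% sodium citrate; DNA content by flow cytometry, phase percentages versus untreated.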
# IGROV-1 [8] = assay: Downregulation of CCND1 mRNA level in human IGROV-1 cells at 5 uM incubated for 6 hrs by RT-PCR analysis; assay type: functional, cell-based
# Outline: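 IGROV1 given 5 μM versus vehicle; RNA extracted by spin column, reverse transcribed, CCND1, CDKN1A and ITAG5 transcripts quantified by qRT-PCR as fold change versus vehicle; at least triplicate, Student's t-test, p<0.05.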
# HDFa (Homo sapiens) = assay: Antiproliferative activity against human HDFa cells assessed as doubling time at 5 uM measured after 48 hrs (reference value: 35 hrs)
# IGROV-1 [9] = assay: Downregulation of CCND1 level in human IGROV-1 cells at 5 uM incubated for 6 hrs by Western blot analysis; assay type: functional, cell-based
# Outline: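 IGROV1 exposed to 5 μM; RIPA lysates at 4 °C, protein quantified, SDS-PAGE (12.5% or 7.5%), nitrocellulose blot probed overnight at 4 °C for cyclin D1 or α5 integrin subunit; densitometry normalized to α-tubulin, percent of vehicle, mean ± SD of three experiments.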
# IGROV-1 [10] = assay: Anti-motility activity in human IGROV-1 cells assessed as decrease in cell displacement at 5 uM incubated for 24 hrs; assay type: functional, cell-based
# Outline: (§6)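 Livecyte quantitative phase imaging, label-free single-cell tracking; IGROV1 seeded 4×10^3/well, treated after 24 h with 5 μM in six replicates; frames every 60 min for 2 days, 10× objective, 37 °C, 5% CO2. Each cell tracked for displacement, instantaneous velocity and directionality.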
# [11] = Cytotoxicity against human HDFa cells assessed as reduction in cell viability incubated for 24 hrs by MTT assay; assay type: toxicity, cell-based; outline: as §2
# IGROV-1 [12] = assay: Anti-motility activity in human IGROV-1 cells assessed as decrease in cell velocity at 5 uM incubated for 24 hrs; assay type: functional, cell-based; outline: as §6
# IGROV-1 [13] = assay: Downregulation of CCND1 mRNA level in human IGROV-1 cells at 5 uM pretreated for 24 hrs followed by UV exposure for 6 hrs by qRT-PCR analysis; assay type: functional, cell-based; conditions: time 30.0 hrs
# Outline: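 IGROV1 pretreated 24 h with 5 μM then UV-irradiated (7.5 W lamp, 3 min); CCND1 and RAD51 mRNA by qRT-PCR after column RNA extraction and reverse transcription, fold change versus vehicle; at least triplicate, Student's t-test.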
# IGROV-1 [14] = assay: Induction of cell cycle arrest in human IGROV-1 cells assessed as decrease in cell accumulation at S phase at 5 uM incubated for 24 hrs by PI staining based flow cytometry relative to control; assay type: functional; set-up: scale not given: the % may be the effect or the level left; outline: as §5
# Prostatic carcinoma cell = assay: Cell growth inhibition of human Prostate carcinoma cells incubated for 48 hrs by SRB assay; assay type: functional; outline: as §4
# Renal cancer cell line = assay: Cytostatic activity against human Renal cancer cells incubated for 48 hrs by SRB assay; assay type: functional; outline: as §4
# [15] = Cytostatic activity against human Leukemia cancer cells incubated for 48 hrs by SRB assay; assay type: functional, Leukemia cell; outline: as §4
# IGROV-1 [16] = assay: Downregulation of CCND1 level in human IGROV-1 cells at 5 uM pretreated for 24 hrs followed by UV exposure for 6 hrs by Western blot analysis; assay type: functional, cell-based; conditions: time 30.0 hrs; outline: as §1
# IGROV-1 [17] = assay: Effect on directionality of human IGROV-1 cells at 5 uM incubated for 24 hrs; assay type: functional, cell-based; outline: as §6
# CNS carcinoma cell = assay: Cytostatic activity against human CNS carcinoma cells incubated for 48 hrs by SRB assay; assay type: functional; outline: as §4
# Breast cancer cell line [18] = assay: Cytostatic activity against human Breast cancer cells incubated for 48 hrs by SRB assay; assay type: functional; outline: as §4
# IGROV-1 [19] = assay: Antiproliferative activity against human IGROV-1 cells at 5 uM incubated upto 48 hrs by quantitative phase imaging microscopy; assay type: functional, cell-based
# Outline: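 Quantitative phase imaging on IGROV1 seeded 4×10^3/well, 24 h later given 5 μM (six replicates; DMSO ≤0.1% final). Images hourly for 2 days at 37 °C, 5% CO2. Cell count and confluence normalized to experiment start; doubling time derived from growth.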
# Colon carcinoma cell = assay: Cytotoxicity against human Colon carcinoma cells incubated for 48 hrs by SRB assay; assay type: functional; outline: as §4
# [20] = Cytotoxicity against human Leukemia cancer cells incubated for 48 hrs by SRB assay; assay type: functional; conditions: Leukemia cell, read-out: LC50 (the source's name); outline: as §3
# Melanoma cell line = assay: Cell growth inhibition of human Melanoma cells incubated for 48 hrs by SRB assay; assay type: functional; outline: as §4
smiles,measurement,setting,value
CC(C)(C)c1cc(/C=C2/C(=O)Nc3cc(Cl)ccc32)c(O)c(/C=C2/C(=O)Nc3cc(Cl)ccc32)c1,Activity,IGROV-1 [1],Active
same,Ratio IC50,[2],3.64
same,IC50,IGROV-1 [3],6.06 µM
same,CC50,Breast cancer cell line [4],2.95 µM
same,GI,Breast cancer cell line [5],48.98 µM
same,GI,Ovarian cancer cell line,30.9 µM
same,Activity,IGROV-1 [6],inactive
same,Activity,IGROV-1 [7],13.4%
same,Activity,IGROV-1 [8],Active
same,Time,HDFa (Homo sapiens),56 h
same,Activity,IGROV-1 [9],Active
same,Activity,IGROV-1 [10],Active
same,IC50 at 24 h,[11],21.9 µM
same,Activity,IGROV-1 [12],Active
same,Activity,IGROV-1 [13],Active
same,Activity,IGROV-1 [14],21.2%
same,GI,Prostatic carcinoma cell,3.63 µM
same,GI,Renal cancer cell line,11.22 µM
same,GI,[15],18.62 µM
same,Activity,IGROV-1 [16],Active
same,Activity,IGROV-1 [17],inactive
same,GI,CNS carcinoma cell,11.75 µM
same,TGI,Breast cancer cell line [18],13.2 µM
same,Activity,IGROV-1 [19],Active
same,GI,Colon carcinoma cell,37.15 µM
same,CC50,[20],97.7 µM
same,GI,Melanoma cell line,2.82 µM
